Assay results reported in ChEMBL document CHEMBL1142735, “Discovery of a new series of centrally active tricyclic isoxazoles combining serotonin (5-HT) reuptake inhibition with alpha2-adrenoceptor blocking activity” (J Med Chem, 2005).

Tests used:
Rattus norvegicus [1] = assay: Effective dose for PCA-induced 5-HT depletion was determined by oral administration; assay type: functional
Summary of the method: (§1)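 Male Wiga Wistar rats (200 g, n=6 per condition) dosed sc or po (10 mL/kg). At 4 h, frontal cortex removed and extracted with perchloric acid/metabisulfite; 5-HT measured by HPLC-electrochemical detection against a standard curve with dihydroxybenzylamine internal standard. Effect scaled between pCA+vehicle and vehicle+vehicle controls; ED50 from sigmoidal fit.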

[2] = target: 5-hydroxytryptamine receptor 7 (Homo sapiens, UniProt P34969); assay: Inhibition of [3H]5-HT binding to 5-hydroxytryptamine 7 receptor
Summary of the method: (§2)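 Radioligand competition binding on membranes from cell lines carrying the human target, incubated with the labelled ligand under optimized conditions. Separation by filtration, except α1A and D3, which used scintillation proximity assay.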

[3] = target: T1, 5-hydroxytryptamine receptor 1A (Homo sapiens, UniProt P08908); assay: Inhibition of [3H]8-OH-DPAT binding to 5-hydroxytryptamine 1A receptor; summary of the method: as §2
T1 sequence (P08908 whole entry): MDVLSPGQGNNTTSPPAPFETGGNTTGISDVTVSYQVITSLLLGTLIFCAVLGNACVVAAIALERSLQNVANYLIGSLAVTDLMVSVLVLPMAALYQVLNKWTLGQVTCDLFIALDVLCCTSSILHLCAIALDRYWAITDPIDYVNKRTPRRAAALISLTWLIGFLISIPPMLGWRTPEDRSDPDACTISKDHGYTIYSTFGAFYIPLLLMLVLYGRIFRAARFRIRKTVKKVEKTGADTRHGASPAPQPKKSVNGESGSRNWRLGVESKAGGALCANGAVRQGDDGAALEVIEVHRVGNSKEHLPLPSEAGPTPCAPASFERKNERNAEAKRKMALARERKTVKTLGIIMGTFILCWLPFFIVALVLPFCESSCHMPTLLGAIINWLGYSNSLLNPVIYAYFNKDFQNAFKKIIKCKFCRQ

Histamine H1 receptor = Histamine H1 receptor (Homo sapiens, UniProt P35367); assay: Inhibition of [3H]pyrilamine binding to Histamine H1 receptor
Summary of the method: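 Radioligand competition on membranes from a cell line transfected with the human target, incubated under optimized conditions. Stopped by rapid filtration. Ki by Cheng-Prusoff.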

[4] = target: Sodium-dependent dopamine transporter (Rattus norvegicus, UniProt P23977); assay: Inhibition of [3H]WIN-35428 binding to Dopamine transporter of rat striatum; assay type: tissue-based
Summary of the method: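 Competition binding using rat striatum membranes incubated with the radioligand under optimized conditions, separated by filtration.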

D(4) dopamine receptor = target: T2, D(4) dopamine receptor (Homo sapiens, UniProt P21917); assay: Inhibition of [3H]spiperone binding to Dopamine receptor D4; summary of the method: as §2
T2 sequence (P21917 whole entry): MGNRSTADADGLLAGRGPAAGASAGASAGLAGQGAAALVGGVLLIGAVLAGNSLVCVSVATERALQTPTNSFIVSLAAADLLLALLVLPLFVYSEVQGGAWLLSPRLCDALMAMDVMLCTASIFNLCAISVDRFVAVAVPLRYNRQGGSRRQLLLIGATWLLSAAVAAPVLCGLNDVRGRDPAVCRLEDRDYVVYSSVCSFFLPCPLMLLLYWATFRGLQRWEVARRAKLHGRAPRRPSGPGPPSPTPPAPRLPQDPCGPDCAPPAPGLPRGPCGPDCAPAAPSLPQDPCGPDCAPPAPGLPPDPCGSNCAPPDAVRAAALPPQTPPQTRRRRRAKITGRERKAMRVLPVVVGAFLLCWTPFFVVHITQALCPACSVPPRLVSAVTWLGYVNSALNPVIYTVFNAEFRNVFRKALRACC

[5] = target: T3, 5-hydroxytryptamine receptor 2C (Homo sapiens, UniProt P28335); assay: Inhibition of [3H]- mesulergine binding to 5-hydroxytryptamine 2C receptor; summary of the method: as §2
T3 sequence (P28335 whole entry): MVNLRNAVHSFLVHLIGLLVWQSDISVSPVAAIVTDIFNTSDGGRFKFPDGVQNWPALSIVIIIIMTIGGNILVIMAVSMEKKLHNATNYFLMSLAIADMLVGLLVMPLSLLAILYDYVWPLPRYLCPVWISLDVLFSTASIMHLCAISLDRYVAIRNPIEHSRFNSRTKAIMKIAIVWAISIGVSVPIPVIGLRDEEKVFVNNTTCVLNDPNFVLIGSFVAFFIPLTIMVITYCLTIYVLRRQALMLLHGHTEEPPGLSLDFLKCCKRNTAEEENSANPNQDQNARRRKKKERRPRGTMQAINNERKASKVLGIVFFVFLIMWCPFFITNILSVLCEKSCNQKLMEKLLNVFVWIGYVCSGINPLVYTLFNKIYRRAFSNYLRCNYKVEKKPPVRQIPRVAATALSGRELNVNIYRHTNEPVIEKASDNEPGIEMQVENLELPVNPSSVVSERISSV

Rattus norvegicus [6] = assay: Effective dose for PCA-induced 5-HT depletion was determined by subcutaneous administration; assay type: functional; settings: sc; summary of the method: as §1
Rattus norvegicus [7] = assay: Effective dose concentration for antagonism ofpCA-Induced excitation was determined by subcutaneous administration; assay type: functional; settings: sc
Summary of the method: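 Male Wistar rats (200-250 g), fasted overnight, given test compound or solvent sc before challenge. Loss of righting induced by medetomidine 0.10 mg/kg iv; reversal means no loss of righting. Excitation induced by pCA 5 mg/10 mL/kg sc and scored 0-3 over 15 min starting 45 min after pCA; inhibition means score <2.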

D(2) dopamine receptor = D(2) dopamine receptor (Homo sapiens, UniProt P14416); assay: Inhibition of [3H]spiperone binding to Dopamine receptor D2; summary of the method: as §2
D(3) dopamine receptor = D(3) dopamine receptor (Homo sapiens, UniProt P35462); assay: Inhibition of [125I]-iodosulpiride binding to Dopamine receptor D3
Summary of the method: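 Radioligand competition using membranes from a cell line transfected with human D3 receptor, incubated under optimized conditions. Bound ligand read by scintillation proximity assay rather than filtration. Ki by Cheng-Prusoff.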

Rattus norvegicus [8] = assay: Effective dose for antagonism ofpCA-Induced excitation was determined by oral administration; assay type: functional
Summary of the method: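 Oral pretreatment of overnight-fasted male Wistar rats (200-250 g), then medetomidine 0.10 mg/kg iv (reversal means no loss of righting) or pCA 5 mg/kg sc (excitation scored 0-3 over 15 min from 45 min after pCA; inhibition means score <2). Doses taken from a geometric series.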

[9] = target: 5-hydroxytryptamine receptor 2A (Homo sapiens, UniProt P28223); assay: Inhibition of [125I]- R91150 binding to 5-hydroxytryptamine 2A receptor; summary of the method: as §2
Chain of 5-hydroxytryptamine receptor 2A (P28223 whole entry): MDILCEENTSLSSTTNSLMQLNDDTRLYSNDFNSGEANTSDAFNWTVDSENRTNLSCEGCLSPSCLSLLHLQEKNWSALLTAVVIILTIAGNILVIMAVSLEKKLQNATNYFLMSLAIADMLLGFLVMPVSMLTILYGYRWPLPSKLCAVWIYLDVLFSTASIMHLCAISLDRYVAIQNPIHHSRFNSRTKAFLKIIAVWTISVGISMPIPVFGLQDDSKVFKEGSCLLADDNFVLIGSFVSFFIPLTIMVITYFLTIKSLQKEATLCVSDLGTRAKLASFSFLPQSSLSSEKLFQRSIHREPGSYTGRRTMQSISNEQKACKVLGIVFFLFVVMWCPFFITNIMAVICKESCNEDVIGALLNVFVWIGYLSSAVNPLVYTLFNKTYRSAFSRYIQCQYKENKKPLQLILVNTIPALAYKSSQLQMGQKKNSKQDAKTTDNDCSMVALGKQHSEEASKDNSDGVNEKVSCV

Chain of 5-hydroxytryptamine receptor 7 (P34969 whole entry): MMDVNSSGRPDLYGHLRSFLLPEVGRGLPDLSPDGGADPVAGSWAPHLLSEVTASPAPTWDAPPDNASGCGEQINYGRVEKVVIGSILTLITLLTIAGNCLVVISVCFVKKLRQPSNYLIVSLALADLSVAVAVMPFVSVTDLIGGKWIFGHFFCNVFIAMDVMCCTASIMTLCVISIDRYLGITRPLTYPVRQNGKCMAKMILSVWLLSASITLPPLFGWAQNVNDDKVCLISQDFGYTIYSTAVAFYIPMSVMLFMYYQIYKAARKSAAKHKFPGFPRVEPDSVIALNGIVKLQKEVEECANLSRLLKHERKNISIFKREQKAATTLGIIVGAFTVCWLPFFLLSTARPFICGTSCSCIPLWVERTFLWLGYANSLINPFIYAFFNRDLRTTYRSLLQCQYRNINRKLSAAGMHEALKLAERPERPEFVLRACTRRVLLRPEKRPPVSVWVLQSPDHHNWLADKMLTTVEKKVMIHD
Chain of D(3) dopamine receptor (P35462 whole entry): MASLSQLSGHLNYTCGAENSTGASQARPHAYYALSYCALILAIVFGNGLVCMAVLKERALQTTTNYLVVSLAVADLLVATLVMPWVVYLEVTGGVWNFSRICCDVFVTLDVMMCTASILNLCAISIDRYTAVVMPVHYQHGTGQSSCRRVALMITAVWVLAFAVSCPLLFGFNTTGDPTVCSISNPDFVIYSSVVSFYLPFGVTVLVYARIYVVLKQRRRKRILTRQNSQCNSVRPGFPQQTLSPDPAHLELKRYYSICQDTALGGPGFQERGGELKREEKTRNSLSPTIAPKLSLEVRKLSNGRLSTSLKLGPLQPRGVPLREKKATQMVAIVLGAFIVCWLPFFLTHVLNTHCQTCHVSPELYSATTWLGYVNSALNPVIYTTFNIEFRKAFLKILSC
Chain of D(2) dopamine receptor (P14416 whole entry): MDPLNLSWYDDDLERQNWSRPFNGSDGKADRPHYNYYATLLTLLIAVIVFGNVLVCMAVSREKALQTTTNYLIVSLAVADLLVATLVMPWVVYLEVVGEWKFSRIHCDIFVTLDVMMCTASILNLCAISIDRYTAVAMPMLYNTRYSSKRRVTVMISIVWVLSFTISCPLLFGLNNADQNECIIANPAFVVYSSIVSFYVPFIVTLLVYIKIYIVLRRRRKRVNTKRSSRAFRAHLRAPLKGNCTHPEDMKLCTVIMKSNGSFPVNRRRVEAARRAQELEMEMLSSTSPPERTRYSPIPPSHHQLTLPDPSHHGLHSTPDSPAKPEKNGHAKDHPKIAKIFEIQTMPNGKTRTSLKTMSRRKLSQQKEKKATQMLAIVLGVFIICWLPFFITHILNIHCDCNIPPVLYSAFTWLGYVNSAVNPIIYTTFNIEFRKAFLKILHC
Chain of Histamine H1 receptor (P35367 whole entry): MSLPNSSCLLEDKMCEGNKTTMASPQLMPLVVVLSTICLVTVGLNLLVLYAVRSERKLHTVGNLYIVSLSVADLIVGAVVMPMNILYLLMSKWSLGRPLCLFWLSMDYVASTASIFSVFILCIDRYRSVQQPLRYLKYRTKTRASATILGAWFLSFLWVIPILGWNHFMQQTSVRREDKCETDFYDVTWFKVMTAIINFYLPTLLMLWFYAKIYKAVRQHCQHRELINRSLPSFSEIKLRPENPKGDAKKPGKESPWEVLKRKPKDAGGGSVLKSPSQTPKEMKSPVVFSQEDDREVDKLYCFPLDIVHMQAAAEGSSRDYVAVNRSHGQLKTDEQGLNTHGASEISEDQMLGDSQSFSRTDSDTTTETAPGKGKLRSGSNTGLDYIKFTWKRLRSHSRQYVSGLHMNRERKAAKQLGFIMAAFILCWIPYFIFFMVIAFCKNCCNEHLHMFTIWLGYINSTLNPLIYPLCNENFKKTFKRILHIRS
Chain of Sodium-dependent dopamine transporter (P23977 whole entry): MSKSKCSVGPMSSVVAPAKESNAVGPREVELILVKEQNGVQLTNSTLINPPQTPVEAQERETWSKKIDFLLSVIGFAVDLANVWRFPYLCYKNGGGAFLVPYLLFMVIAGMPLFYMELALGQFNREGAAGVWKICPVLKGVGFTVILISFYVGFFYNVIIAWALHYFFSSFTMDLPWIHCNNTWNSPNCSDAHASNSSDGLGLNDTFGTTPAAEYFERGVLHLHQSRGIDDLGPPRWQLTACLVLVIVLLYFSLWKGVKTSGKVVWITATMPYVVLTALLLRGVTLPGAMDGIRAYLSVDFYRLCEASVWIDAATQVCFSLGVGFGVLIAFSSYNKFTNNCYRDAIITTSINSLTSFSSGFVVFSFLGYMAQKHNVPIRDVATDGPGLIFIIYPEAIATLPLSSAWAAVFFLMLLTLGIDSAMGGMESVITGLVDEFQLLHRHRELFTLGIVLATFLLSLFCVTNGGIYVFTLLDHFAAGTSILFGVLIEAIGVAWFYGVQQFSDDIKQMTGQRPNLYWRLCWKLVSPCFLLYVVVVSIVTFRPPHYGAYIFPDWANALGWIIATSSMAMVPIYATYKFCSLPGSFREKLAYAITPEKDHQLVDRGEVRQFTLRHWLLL

SMILES | ED50 (Rattus norvegicus [1]) | Ki [2] | Ki [3] | Ki (Histamine H1 receptor) | Ki [4] | Ki (D(4) dopamine receptor) | Ki [5] | ED50 (Rattus norvegicus [6]) | ED50 (Rattus norvegicus [7]) | Ki (D(2) dopamine receptor) | Ki (D(3) dopamine receptor) | ED50 (Rattus norvegicus [8]) | Ki [9]
COc1cc2c(cc1OC)C1=NO[C@@H](CN3CCN(C/C=C/c4ccccc4)CC3)[C@@H]1CO2 | 1.1 mg/kg | > 1000 nM | > 1000 nM | > 1000 nM | 515 nM | > 1000 nM | > 1000 nM | 0.17 mg/kg | 0.39 mg/kg | 959 nM | 270 nM | 5 mg/kg | > 1000 nM
COc1cc2c(cc1OC)C1=NO[C@@H](CN3CCN(C/C=C(\C)c4ccccc4)CC3)[C@@H]1CO2 | 3.5 mg/kg | > 1000 nM | > 1000 nM | > 1000 nM | 368 nM | > 1000 nM | > 1000 nM | 0.24 mg/kg | 0.5 mg/kg | > 1000 nM | 611 nM | ≥ 2.5 mg/kg | > 1000 nM
COc1cc2c(cc1OC)C1=NO[C@@H](CN3CCN(C/C(C)=C/c4ccccc4)CC3)[C@@H]1CO2 | 3.8 mg/kg | > 1000 nM | 475 nM | 113 nM | > 1000 nM | > 1000 nM | > 1000 nM | 0.33 mg/kg |  | 230 nM | 433 nM |  | > 1000 nM
COc1cc2c(cc1OC)C1=NO[C@@H](CN3CCN(Cc4ccc5ccccc5c4)CC3)[C@@H]1CO2 | 2.6 mg/kg | > 1000 nM | > 1000 nM | 460 nM | 246 nM | > 1000 nM | > 1000 nM | 0.25 mg/kg | 0.08 mg/kg | > 1000 nM | 107 nM | 5 mg/kg | > 1000 nM
